OX1R antag-1: human HCRTR1 antagonism | O43613 | CHO/OX1R cells, Fluo-8 calcium fluorescence, orexin A | inhibition, % at 5 µM | 330,000 compounds, 0.43% hits | AID 434989;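 active = inhibition above its plate's threshold, mean inhibition of all tested compounds on the plate plus 3 SD, cut at about 37% in these data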
Target sequence (O43613 whole entry, looked up): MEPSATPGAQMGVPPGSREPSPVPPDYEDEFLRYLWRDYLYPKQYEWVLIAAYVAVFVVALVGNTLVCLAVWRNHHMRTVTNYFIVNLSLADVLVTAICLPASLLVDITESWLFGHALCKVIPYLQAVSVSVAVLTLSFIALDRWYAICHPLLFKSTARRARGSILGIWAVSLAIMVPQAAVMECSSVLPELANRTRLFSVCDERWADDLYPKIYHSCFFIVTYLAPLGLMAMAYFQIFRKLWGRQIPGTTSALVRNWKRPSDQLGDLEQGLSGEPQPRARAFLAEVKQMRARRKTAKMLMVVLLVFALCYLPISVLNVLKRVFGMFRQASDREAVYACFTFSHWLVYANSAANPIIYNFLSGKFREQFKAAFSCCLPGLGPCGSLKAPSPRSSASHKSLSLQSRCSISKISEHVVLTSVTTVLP
CHO parental Ca: counter-screen for OX1R antagonists: effect in parental CHO cells; inhibition, % at 5.6 µM; parental CHO-K1, ATP-induced calcium, Fluo-8 fluorescence; 330,000 compounds, 0.63% hits;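 active = inhibition above that plate's mean sample inhibition plus 3 SD, cut at about 26% in these data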
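Material – parental CHO cells · Reagent – ATP stimulus · Compound – single nominal dose of 5.6 µM per compound · Detection – Fluo-8 fluorescence · Read-out basis – percent inhibition of calcium signal · Controls – ATP-challenged DMSO wells low, unchallenged DMSO wells high · Repeats – no replicates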
TAAR1 antag: human TAAR1 antagonism; inhibition, % at 3 µM; 360,000 compounds, 1.5% hits; CHO RD-HGA16 TAAR1, Fluo-8 calcium fluorescence, antagonist;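 active = inhibition above a per-plate cutoff, the mean inhibition of test compounds on that plate plus 3 SD, cut at about 49% in these data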
Target sequence (Q96RJ0 whole entry, looked up): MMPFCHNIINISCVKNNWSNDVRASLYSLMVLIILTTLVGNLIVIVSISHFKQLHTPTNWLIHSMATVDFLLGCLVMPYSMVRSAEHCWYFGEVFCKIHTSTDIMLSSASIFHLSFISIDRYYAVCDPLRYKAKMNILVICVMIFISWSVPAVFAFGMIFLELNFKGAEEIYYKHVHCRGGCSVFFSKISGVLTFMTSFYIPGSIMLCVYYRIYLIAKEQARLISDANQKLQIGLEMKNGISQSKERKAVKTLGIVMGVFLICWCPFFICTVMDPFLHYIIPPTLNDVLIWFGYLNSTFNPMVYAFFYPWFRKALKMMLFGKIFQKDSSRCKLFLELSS
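Test system – hTAAR1-expressing CHO RD-HGA16 cells, Gα16-coupled · Reagent – β-PEA at EC80 concentration, post-compound challenge · Compound dosing – 3 µM, single point · Timing – 140 s kinetic read after compound, 140 s after agonist · Detection – Fluo-8 intracellular calcium dye fluorescence, real-time kinetic reads · Control set – DMSO and EC80 PEA controls · Repeats – n of 1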
TAAR1 agonist: agonists of human TAAR1. Q96RJ0. CHO RD-HGA16 TAAR1, Fluo-8 calcium fluorescence; vehicle wells 0%, saturating PEA agonist 100%. activation, % at 3 µM. 360,000 compounds, 0.99% hits. AID 624467;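 active = activation above the mean activation of all test compounds in the run plus 3 SD, cut at about 38% in these data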
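System: CHO-derived RD-HGA16 cells with stable Gα16 and human TAAR1 / Times: 17-24 h plating, Fluo-8 75 min 37 °C, 30 min RT / Technique: calcium-sensitive Fluo-8 signal, excitation 470-495, emission 515-575 nm / Measure: % activation relative to PEA EC100 response / Benchmarks: DMSO and PEA EC100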
OX1R antag-2: OX1R (human) antagonism; O43613; OX1R-expressing cells, FRET antagonist read-out; inhibition, % at 6.6 µM; 330,000 compounds, 1.8% hits; in the data active = inhibition mostly above about 38%, no sharp cut-off; inactive = mostly below about 40%
TAAR1 ag conf: human TAAR1 agonism, confirmed | CHO RD-HGA16 TAAR1, Fluo-8 calcium fluorescence; scaled: DMSO 0%, maximal phenethylamine 100% | AID 651783 | activation, % at 3 µM | shares compounds with TAAR1 agonist | 2,400 compounds, 82% hits;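 active = activation above a cutoff set at the run's mean compound activation plus 3 SD, cut at about 39% in these data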
Ga16 nonsel ag: counter-screen for TAAR1 agonists: nonselective agonists in parental cells | shares compounds with TAAR1 agonist | 2,400 compounds, 50% hits | CHO-Ga16 parental, Fluo-8 calcium fluorescence; normalized to maximal ATP response, DMSO zero | activation, % at 3 µM;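 active = activation above the run cutoff, the mean activation over all tested wells plus 3 SD, cut at about 12% in these data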
TAAR1 desens: counter-screen for human TAAR1 agonists: agonists that desensitize TAAR1; CHO RD-HGA16 hTAAR1, Fluo-8 calcium, beta-PEA response inhibition; inhibition, % at 3 µM; 2,400 compounds, 46% hits; shares compounds with TAAR1 agonist;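 active = inhibition above the run cutoff, the mean inhibition of all test compounds plus 3 SD, cut at about 49% in these data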;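 also: beta-PEA stimulus applied at its EC80; loss of beta-PEA calcium signal after compound pretreatment read as receptor desensitization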
Ga16 antag count: nonselective Ga16 antagonism, counter-screen; shares compounds with TAAR1 agonist; CHO-Ga16 ATP-induced calcium, Fluo-8 fluorescence; inhibition, % at 3 µM; 2,400 compounds, 39% hits;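 active = inhibition above the plate's mean compound inhibition plus 3 SD, computed per plate, cut at about 22% in these data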
Hits are given with their value; i = inactive; nt = no result shown. Compounds with a hit are over-represented: about 4% of the library has one in this group of screens.

SMILES	OX1R antag-1	CHO parental Ca	TAAR1 antag	TAAR1 agonist	OX1R antag-2	TAAR1 ag conf	Ga16 nonsel ag	TAAR1 desens	Ga16 antag count
CC(=O)c1ccccc1NC(=O)COc1ccc(N(C)S(=O)(=O)c2ccc(C)c(C)c2)cc1	i	i	i	i	i	nt	nt	nt	nt
COc1cccc(C(=O)N[C@H](C(=O)N2CCC[C@H]2C(=O)NCCc2ccccc2Cl)C(C)C)c1	nt	nt	78	71	nt	85	i	95	i
CCOC(=O)[C@]12CCC=C1N(Cc1cccc3ccccc13)C(=O)[C@H](CC(=O)NCCc1ccccc1OC)C2	nt	nt	i	55	nt	70	i	i	i
COc1cccc(N2CCN(C3C4CC5CC(C4)CC3C5)CC2)c1 (stereo not given)	i	i	i	41	i	56	19	i	i
CCOC(=O)C1(CCOc2ccccc2)CCN(Cc2ccc(-n3cccn3)cc2)CC1	i	i	i	i	i	nt	nt	nt	nt
CN1CCN(C(c2ccc(C(F)(F)F)cc2)c2cc(Cl)c3cccnc3c2O)CC1 (stereo not given)	i	i	i	119	i	129	106	81	44
N/C(Cc1cccc2ccccc12)=N\OC(=O)COc1ccccc1	i	i	i	54	i	61	i	i	i
CCOC(=O)c1ccc(NC(=S)N2CCSC2c2ccc(Br)cc2)cc1 (stereo not given)	55.3	45.7	103.3	138.2	i	129.7	92.7	101.6	84.7
COCCn1c(SCC(=O)N2CCCCC2)nc2c([nH]c3ccccc32)c1=O	i	i	i	i	i	nt	nt	nt	nt
O=C(CC1CCCC1)N[C@H](C(=O)N1CCC[C@H]1C(=O)NCCc1ccccc1Cl)c1ccccc1	nt	nt	53	55	nt	86	i	79	i
C=CCN(CC=C)C(=O)C1c2ccccc2Oc2ccccc21	nt	nt	i	i	nt	nt	nt	nt	nt
COc1ccc(NS(=O)(=O)c2ccc(C(=O)N3CCC(C)CC3)cc2)cc1	i	i	i	91.3	i	76.5	40.2	i	26.3
Cc1cc(N2CCCC2)c(F)cc1/C=C\[N+](=O)[O-]	nt	nt	81.4	192.9	nt	61.4	68.1	59.8	70.1
CN(CCc1ccccc1)C(C(=O)c1ccc2c(c1)OCO2)c1nnnn1-c1ccccc1NC(=O)OC(C)(C)C (stereo not given)	nt	nt	78	86	nt	85	i	82	i
c1ccc(OCCNc2nc(NCC3CC3)nc3ccsc23)cc1	nt	nt	i	i	nt	nt	nt	nt	nt
CN(C)c1ccc(NC(=O)CC(NCc2ccccn2)C(=O)O)cc1 (stereo not given)	i	i	i	i	i	nt	nt	nt	nt
COc1ccccc1CCn1cnc(C)c1CC(C)C	nt	nt	i	76	nt	69	i	i	i
O=C1c2ccccc2C(=O)N1CC(O)Cn1nnc2ccccc21 (stereo not given)	i	i	i	i	i	nt	nt	nt	nt
Nc1nonc1-n1nnc(C(=O)N/N=C/c2cccs2)c1-c1ccc2c(c1)OCO2	i	i	66	141	i	122	81	65	28
COc1ccc(C(=O)CC(=O)C(=O)Nc2cccc([N+](=O)[O-])c2C)cc1	i	i	i	71	i	83	62	i	23
COC(=O)[C@@H](N[C@H](/C=C/c1ccccc1)[C@@H](O)Cc1ccccc1)c1ccccc1	nt	nt	i	i	nt	nt	nt	nt	nt
CC(C)CC(NC(N)=O)C(=O)NCc1ccccc1Cl (stereo not given)	i	i	i	i	i	nt	nt	nt	nt
COc1ccc2c(COC(=O)CNS(=O)(=O)c3ccccc3)cc(=O)oc2c1	i	i	i	i	i	nt	nt	nt	nt
O=C(Nc1ccncc1)c1ccc(Cl)c(Cl)c1	i	i	i	56	i	42	19	i	i
Cn1c(=O)cc(SCC(=O)NCc2ccco2)c2ccccc21	i	i	i	i	i	nt	nt	nt	nt
SMILES	OX1R antag-1	CHO parental Ca	TAAR1 antag	TAAR1 agonist	OX1R antag-2	TAAR1 ag conf	Ga16 nonsel ag	TAAR1 desens	Ga16 antag count
Cn1cc(CN2CCC(C(=O)NC(c3ccc(F)cc3)c3ccc4ccccc4n3)CC2)c2ccccc21 (stereo not given)	nt	nt	51.8	53.1	nt	i	31.6	104.4	51.5
CN1C(C(=O)NCCc2cccs2)CC2Cn3c(nc4ccccc43)C21 (stereo not given)	i	i	nt	nt	i	nt	i	nt	i
COc1cccc(-c2ccc(NC(=O)C3CCCN(Cc4cnc(N(C)C)s4)C3)cc2)c1 (stereo not given)	i	i	i	63.1	i	63.8	32.8	i	i
CCN(CC)CCCNC(=O)c1cc(-c2ccccc2)c(N2CCCCC2)s1	i	i	i	53.2	i	55.2	34.0	i	i
CN(C)/C=N/C(=S)Nc1ccc(Br)cc1F	i	i	i	i	i	nt	nt	nt	nt
N#C/C(=C\c1ccc(O)cc1)C(=O)NCc1cccc(Cl)c1	i	i	i	63.0	i	74.8	36.7	i	26.1
O=c1nc(N2CCCC2)nc(Nc2ccccc2)[nH]1	i	i	nt	nt	i	nt	i	nt	i
O=C(c1ccco1)n1nc(-c2ccco2)nc1SCc1ccccc1	i	i	i	i	i	nt	nt	nt	nt
O=C(N/N=C\c1c(O)ccc2ccccc12)c1cncc(Br)c1	63	67	59	121	73	72	90	52	58
C/C(N)=C(/C#N)C(=O)COC(=O)C1CCC(C(C)(C)C)CC1 (stereo not given)	i	i	i	i	i	nt	nt	nt	nt
O=S(=O)(CS(=O)(=O)c1ccccc1Br)c1ccccc1Br	nt	nt	i	i	nt	nt	nt	nt	nt
Cc1c(NC(=O)CSc2ncnc3ccccc23)c(=O)n(-c2ccccc2)n1C	i	i	i	i	i	nt	nt	nt	nt
Cn1c(=O)cc(Nc2ccc(Cl)cc2)[nH]c1=O	i	i	i	48.5	i	66.9	i	i	i
CCc1ccc(NC(=O)NCC2CCN(Cc3cccc(Cl)c3)CC2)cc1	i	i	i	i	i	nt	nt	nt	nt
Nc1nc(N)c2cc(Sc3cccc(C(F)(F)F)c3)ccc2n1	nt	nt	i	i	nt	nt	nt	nt	nt
O=[N+]([O-])c1[nH]cnc1/C=C/c1ccccc1	i	i	nt	nt	i	nt	i	nt	i
O=C(NCCc1ccccc1)C(c1ccncc1)N(C(=O)c1csnn1)C1CC1 (stereo not given)	i	i	49	83	i	91	i	68	i
O=C(CC1C(=O)NCCN1Cc1ccccn1)NCCc1ccccc1F (stereo not given)	i	i	i	78	i	97	i	72	i
CC(=O)NC(c1ccccc1)c1nc(-c2ccc(C)c(C)c2)cs1 (stereo not given)	nt	nt	i	i	nt	nt	nt	nt	nt
